Results reported in ChEMBL document CHEMBL5634206, “Chiral hydroxymethyl-1H,3H-pyrrolo[1,2-c]thiazoles: the search for selective p53-activating agents for colorectal cancer therapy” (RSC Med Chem, 2024).

Experiments:
[1] = tested on: HCT-116; assay: Antiproliferative activity against wildtype p53 expressing human HCT-116 cells assessed as inhibition of cell growth incubated for 48 hrs by SRB assay; format: functional, cell-based
How it was run: (§1)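 Isogenic HCT116 p53+/+ and p53−/− pair from B. Vogelstein, grown as monolayers in RPMI-1640 with 2 mM L-glutamine and 10% heat-inactivated FBS at 37 °C, 5% CO2. Cells seeded at 5 × 10^3 per well for 24 h, then given serial dilutions from 0.2 to 50 μM for 48 h. IC50 read by sulforhodamine B staining.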

[2] = tested on: HCT-116; assay: Antiproliferative activity against human HCT-116 cells expressing p53-/- assessed as inhibition of cell growth incubated for 48 hrs by SRB assay; format: functional, cell-based; how it was run: as §1
[3] = tested on: MDA-MB-231; assay: Antiproliferative activity against human MDA-MB-231 cells assessed as inhibition of cell growth incubated for 48 hrs by SRB assay; format: functional, cell-based; settings: MDA-MB-231, 48 h
How it was run: (§2)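 MDA-MB-231 and PANC-1 cells grown in high-glucose DMEM (4.5 g L−1) with L-glutamine, sodium pyruvate and 10% heat-inactivated FBS at 37 °C, 5% CO2. After seeding 5 × 10^3 cells per well for 24 h, cells received serial dilutions of 0.2–50 μM for 48 h. IC50 by SRB. Mean ± SD of 3 independent experiments.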

[4] = tested on: PANC-1; assay: Antiproliferative activity against human PANC-1 cells assessed as inhibition of cell growth incubated for 48 hrs by SRB assay; format: functional, cell-based; settings: PANC-1, 48 h; how it was run: as §2
[5] = tested on: A-375; assay: Antiproliferative activity against human A-375 cells assessed as inhibition of cell growth incubated for 48 hrs by SRB assay; format: functional, cell-based; settings: A-375, 48 h
How it was run: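 A375 melanoma cells grown as monolayers in RPMI-1640 with 2 mM L-glutamine and 10% heat-inactivated FBS at 37 °C, 5% CO2. Seeded at 5 × 10^3 cells per well for 24 h, then exposed to serial dilutions (0.2–50 μM) for 48 h. IC50 determined by SRB. Mean ± SD of 3 independent experiments.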

[6] = tested on: HCT-116; assay: Potency index, ratio of test compound IC50 to MANIO IC50 for antiproliferative activity against wildtype p53 expressing human HCT-116 cells assessed as inhibition of cell growth incubated for 48 hrs by SRB assay
[7] = Selectivity ratio of IC50 for antiproliferative activity against human HCT-116 cells expressing p53-/- to IC50 for antiproliferative activity against wildtype p53 expressing human HCT-116 cells; format: functional
[8] = Homo sapiens, HCT-116, 48 h, read-out: IC50

SMILES | IC50 [1, 8] [µM] | IC50 [2, 8] [µM] | IC50 [3] [µM] | IC50 [4] [µM] | IC50 [5] [µM] | IC50 ([1]; hct-116) | IC50 ([2]; hct-116) | Ratio IC50 [6] | Ratio IC50 [7]
Cc1c(CO)cc2n1[C@@H](c1ccccc1)SC2 | 6.68 | > 50 | > 50 | > 50 | 39.5 |  |  |  | 
Cc1cc(CO)c2n1[C@@H](c1ccccc1)SC2 | 29.3 | > 50 |  |  |  |  |  |  | 
COc1cc([C@H]2SCc3c(CO)c(CO)c(C)n32)cc(OC)c1OC | > 50 | > 50 |  |  |  |  |  |  | 
COc1ccc([C@H]2SCc3c(CO)c(CO)c(C)n32)cc1 | 4.61 | > 50 | > 50 | > 50 | > 50 |  |  |  | 
Cc1c(CO)c(CO)c2n1[C@@H](c1ccc(O)cc1)SC2 | 16.6 | > 50 |  |  |  |  |  |  | 
Cc1c(CO)c(CO)c2n1[C@H](c1ccccc1)SC2(C)C | 24.3 | 22.2 |  |  |  |  |  |  | 
Cc1cc(CO)c2n1[C@H](c1ccccc1)SC2 | 0.14 | 18.1 | > 50 | > 50 | > 50 |  |  |  | 129
COc1ccc([C@@H]2SCc3c(CO)c(CO)c(C)n32)cc1 | 1.47 | 23.5 | 16.6 | > 50 | 22.8 |  |  |  | 
Cc1c(CO)c(CO)c2n1[C@@H](c1cccc3ccccc13)SC2 |  |  |  |  |  | Not Determined(Insoluble) | Not Determined(Insoluble) |  | 
Cc1c(CO)cc2n1[C@H](c1ccccc1)SC2 | 0.99 | 4.33 | 24.1 | 35 | 11.8 |  |  |  | 
Cc1c(CO)c(CO)c2n1[C@@H](c1ccc(F)cc1)SC2 | 4.43 | 32.5 | > 50 | 20.2 | 36.1 |  |  |  | 
Cc1c(CO)c(CO)c2n1[C@@H](c1cccc3cccnc13)SC2 | 7.5 | > 50 | > 50 | 17.4 | 24.4 |  |  |  | 
Cc1c(CO)c(CO)c2n1[C@@H](c1ccccc1)S(=O)(=O)C2 | > 15 | > 50 |  |  |  |  |  |  | 

Continued, in another order:

IC50 [1, 8] [µM] | IC50 [2, 8] [µM] | IC50 [3] [µM] | IC50 [4] [µM] | IC50 [5] [µM] | IC50 ([1]; hct-116) | IC50 ([2]; hct-116) | SMILES | Ratio IC50 [6] | Ratio IC50 [7]
5.11 | 51.8 | > 50 | 33.1 | 14.5 |  |  | Cc1c(CO)c(CO)c2n1[C@@H](c1ccccc1)SC2 | 5 | 
 | 48.2 | > 50 | 42.1 | 13.2 |  |  | Cc1c(CO)c(CO)c2n1[C@H](c1ccccc1)SC2 |  | ~50
28.3 | > 50 |  |  |  |  |  | Cc1c(CO)cc2n1CSC2 |  | 
20.3 | > 50 |  |  |  |  |  | OCc1cn2c(c1CO)CS[C@@H]2c1ccccc1 |  | 
33.3 | 46.2 |  |  |  |  |  | Cc1c(CO)c(CO)c2n1[C@@H](C)SC2 |  | 
> 50 | > 50 |  |  |  |  |  | OCc1nn2c(c1CO)CSC2 |  | 
16.3 | 29.1 |  |  |  |  |  | Cc1c(CO)c(CO)c2n1[C@@H](Cc1ccccc1)SC2 |  | 
31.4 | 42.7 |  |  |  |  |  | Cc1c(CO)c(CO)c2n1[C@H](C)SC2 |  | 
